From ChEMBL document CHEMBL1133655, “Preparation and biological activity of amino acid and peptide conjugates of antitumor hydroxymethylacylfulvene” (J Med Chem, 2000)
Peptide text beside a SMILES is read from it. * marks the point of attachment. X1 = CC1=C(C*)C2=C(C)C3(CC3)[C@@](C)(O)C(=O)C2=C1

Experiment: Concentration required for 50% toxicity in metastatic lung carcinoma (MV522) cells.
Conditions: Homo sapiens
Outline: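 Compounds held as 1 mg/mL DMSO stock, diluted in 20% DMSO/phosphate-buffered saline just before addition to MV 522 cultures; controls got equal DMSO/PBS. After 48 h incubation, cells were washed, stained with trypan blue and counted. Counts were reported as corresponding closely with colony-forming assay values.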

SMILES | IC50 [µM]
CC1=C(CSCC[C@H](N)C(=O)O)C2=C(C)C3(CC3)[C@@](C)(O)C(=O)C2=C1 | > 50
CC1=C(CSCC(N)C(=O)O)C2=C(C)C3(CC3)[C@@](C)(O)C(=O)C2=C1 (stereo partly specified) | 29.2
CC1=C(CSCC(NC(=O)CCC(N)C(=O)O)C(=O)NCC(=O)O)C2=C(C)C3(CC3)[C@@](C)(O)C(=O)C2=C1 (stereo partly specified) | 15.5
CC(=O)NC(CSCC1=C(C)C=C2C(=O)[C@](C)(O)C3(CC3)C(C)=C21)C(=O)N[C@@H](C)c1ccccc1 (stereo partly specified) | 2.5
CC1=C2C(=C[C@@](C)(CO)C2O)C(=O)[C@](C)(O)C12CC2 (stereo partly specified) | 0.073
CC(=O)N[C@@H](CSCC1=C(C)C=C2C(=O)[C@](C)(O)C3(CC3)C(C)=C21)C(=O)N[C@@H](Cc1ccccc1)C(=O)NCC(=O)N[C@@H](CC(C)C)C(=O)O (Ac-C(X1)FGL-OH) | 37.2
CC(=O)N[C@@H](CSCC1=C(C)C=C2C(=O)[C@](C)(O)C3(CC3)C(C)=C21)C(=O)N[C@@H](CC(C)C)C(=O)NCC(=O)N[C@@H](Cc1ccccc1)C(=O)O (Ac-C(X1)LGF-OH) | 28.2
CC(=O)N[C@@H](CSCC1=C(C)C=C2C(=O)[C@](C)(O)C3(CC3)C(C)=C21)C(=O)N[C@@H](CC(C)C)C(=O)N[C@@H](CC(C)C)C(=O)N[C@@H](Cc1ccccc1)C(=O)O (Ac-C(X1)LLF-OH) | > 40
CC(=O)N[C@@H](CSCC1=C(C)C=C2C(=O)[C@](C)(O)C3(CC3)C(C)=C21)C(=O)N[C@@H](CC(C)C)C(=O)N[C@@H](CC(C)C)C(=O)N[C@@H](CC(C)C)C(=O)O (Ac-C(X1)LLL-OH) | 24.7
CC1=CC2=C(C)C3(CC3)[C@@](C)(O)C(=O)C2=C1 [ACYLFULVENE] | 0.35
CC1=C(CO)C2=C(C)C3(CC3)[C@@](C)(O)C(=O)C2=C1 [IROFULVEN] | 0.004
